Tests used:
[1] = biological target: E3 ubiquitin-protein ligase TRIM33 (Homo sapiens, UniProt Q9UPN9); experiment: Binding affinity to human TRIM33-phd-bromo (D882 to A1087 residues) expressed in bacterial expression system by BROMOscan assay
Homo sapiens [2] = species on record: Homo sapiens; experiment: Selectivity index, ratio of Kd for human EP300 (A1040 to G1161 residues) to Kd for human BRDT bromodomain 1 (N21 to E137 residues)
[3] = biological target: T1, Bromodomain-containing protein 3 (Homo sapiens, UniProt Q15059); experiment: Binding affinity to human BRD3 bromodomain 2 (G306 to P416 residues) expressed in bacterial expression system by BROMOscan assay
Mus musculus = experiment: Toxicity in SCID mouse xenografted with human RS4:11 cells assessed as change in body weight at 10 to 50 mg/kg administered via oral gavage measured 2 to 3 times per week during compound dosing and measured weekly post treatment; format: organism-based; details: in vivo
Procedure, shortened: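 Xenografts raised by subcutaneous dorsal injection of 5 × 10⁶ cells in 50% Matrigel into SCID mice, one tumor per mouse. Mice randomized to treatment or vehicle groups at about 100 mm3 tumor volume. Compounds given by oral gavage at the indicated dose-schedules, with percentage body-weight change tracked alongside tumor volume (L × W²/2).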

Homo sapiens [4] = species on record: Homo sapiens; experiment: Selectivity index, ratio of Kd for human CREBBP (R1081 to G1197 residues) to Kd for human BRD4 bromodomain 1 (N44 to E168 residues)
Homo sapiens [5] = species on record: Homo sapiens; experiment: Selectivity index, ratio of Kd for human CREBBP (R1081 to G1197 residues) to Kd for human BRD3 bromodomain 2 (G306 to P416 residues)
[6] = biological target: T2, Bromodomain-containing protein 4 (Homo sapiens, UniProt O60885); experiment: Binding affinity to human BRD4 bromodomain 1 (N44 to E168 residues) expressed in bacterial expression system by BROMOscan assay
[7] = Apparent volume of distribution in Balb/c mouse at 5 mg/kg, iv by LC-MS/MS analysis; format: ADME, organism-based; details: in vivo, read-out: Vz
Procedure, shortened: (§1)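 Balb/c mice dosed iv at 5.0 mg/kg or po at 25 mg/kg, compound in vehicle of 20% (v/v) PCP and 70% (v/v) PBS. Serial blood samples taken at 0, 5, 15, 30 min and 1, 2, 4, 6, 8, 24 h. Plasma obtained by centrifugation and stored at −80 °C. Analysis by LC-MS/MS, positive-ion MRM. Parameters from noncompartmental analysis.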

Protein polybromo-1 = Protein polybromo-1 (Homo sapiens, UniProt Q86U86); experiment: Binding affinity to human PBRM1 bromodomain 2 (S178 to E291 residues) expressed in bacterial expression system by BROMOScan assay
[8] = biological target: Bromodomain-containing protein 1 (Homo sapiens, UniProt O95696); experiment: Binding affinity to human BRD1 (E556 to A688 residues) expressed in bacterial expression system by BROMOScan assay
[9] = Half life in Balb/c mouse at 25 mg/kg, po by LC-MS/MS analysis; format: ADME, organism-based; details: in vivo; procedure, shortened: as §1
[10] = biological target: T2, Bromodomain-containing protein 4; experiment: Inhibition of FAM-labeled ZBA248 binding to recombinant human BRD4 bromodomain 1 (44 to 168 residues) expressed in Rosetta2 Escherichia coli DE3 cells after 30 mins by fluorescence polarization assay
Procedure, shortened: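 Recombinant human BRD4 BD1 (residues 44−168) in a fluorescence polarization competitive binding assay, run as described in earlier work.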

[11] = biological target: ATPase family AAA domain-containing protein 2 (Homo sapiens, UniProt Q6PL18); experiment: Binding affinity to human ATAD2A (Q981 to R1108 residues) expressed in bacterial expression system by BROMOScan assay
[12] = biological target: Nucleosome-remodeling factor subunit BPTF (Homo sapiens, UniProt Q12830); experiment: Binding affinity to human FALZ (S2791 to H2911 residues) expressed in bacterial expression system by BROMOScan assay
[13] = AUC in Balb/c mouse at 25 mg/kg, po by LC-MS/MS analysis; format: ADME, organism-based; details: in vivo; procedure, shortened: as §1
[14] = biological target: Bromodomain adjacent to zinc finger domain protein 2A (Homo sapiens, UniProt Q9UIF9); experiment: Binding affinity to human BAZ2A (M1792 to L1905 residues) expressed in bacterial expression system by BROMOScan assay
[15] = biological target: Bromodomain-containing protein 9 (Homo sapiens, UniProt Q9H8M2); experiment: Binding affinity to human BRD9 (R130 to V259 residues) expressed in bacterial expression system by BROMOScan assay
[16] = biological target: Bromodomain-containing protein 8 (Homo sapiens, UniProt Q9H0E9); experiment: Inhibition of BRD8 bromodomain 1 (unknown origin) by BROMOScan assay
Peregrin = Peregrin (Homo sapiens, UniProt P55201); experiment: Binding affinity to human BRPF1 (E627 to G740 residues) expressed in bacterial expression system by BROMOScan assay
Homo sapiens [17] = species on record: Homo sapiens; experiment: Selectivity index, ratio of Kd for human EP300 (A1040 to G1161 residues) to Kd for human BRD2 bromodomain 1 (K71 to N194 residues)
[18] = Oral bioavailability in Balb/c mouse at 25 mg/kg by LC-MS/MS analysis; format: ADME, organism-based; details: in vivo; procedure, shortened: as §1
[19] = Drug uptake in tumor of SCID mouse xenografted with human MDA-MB-231 cells at 50 mg/kg administered via oral gavage measured after 1 hr; format: ADME, organism-based, Neoplasm; details: read-out: Drug uptake
Procedure, shortened: (§2)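 Limited PK in SCID mice bearing MDA-MB-231 tumors, 50 mg/kg given by oral gavage. Plasma and tumor tissue drug levels measured at two time points per compound. Values are the mean of two mice/tumors per time point.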

[20] = Drug uptake in tumor of SCID mouse xenografted with human MDA-MB-231 cells at 50 mg/kg administered via oral gavage measured after 6 hrs; format: ADME, organism-based, Neoplasm; details: read-out: Drug uptake; procedure, shortened: as §2
[21] = biological target: Histone acetyltransferase p300 (Homo sapiens, UniProt Q09472); experiment: Binding affinity to human EP300 (A1040 to G1161 residues) expressed in bacterial expression system by BROMOScan assay
[22] = biological target: T1, Bromodomain-containing protein 3; experiment: Binding affinity to human BRD3 bromodomain 1 (P24 to E144 residues) expressed in bacterial expression system by BROMOscan assay

T1 sequence (Q15059 whole entry, the tested form may be a part): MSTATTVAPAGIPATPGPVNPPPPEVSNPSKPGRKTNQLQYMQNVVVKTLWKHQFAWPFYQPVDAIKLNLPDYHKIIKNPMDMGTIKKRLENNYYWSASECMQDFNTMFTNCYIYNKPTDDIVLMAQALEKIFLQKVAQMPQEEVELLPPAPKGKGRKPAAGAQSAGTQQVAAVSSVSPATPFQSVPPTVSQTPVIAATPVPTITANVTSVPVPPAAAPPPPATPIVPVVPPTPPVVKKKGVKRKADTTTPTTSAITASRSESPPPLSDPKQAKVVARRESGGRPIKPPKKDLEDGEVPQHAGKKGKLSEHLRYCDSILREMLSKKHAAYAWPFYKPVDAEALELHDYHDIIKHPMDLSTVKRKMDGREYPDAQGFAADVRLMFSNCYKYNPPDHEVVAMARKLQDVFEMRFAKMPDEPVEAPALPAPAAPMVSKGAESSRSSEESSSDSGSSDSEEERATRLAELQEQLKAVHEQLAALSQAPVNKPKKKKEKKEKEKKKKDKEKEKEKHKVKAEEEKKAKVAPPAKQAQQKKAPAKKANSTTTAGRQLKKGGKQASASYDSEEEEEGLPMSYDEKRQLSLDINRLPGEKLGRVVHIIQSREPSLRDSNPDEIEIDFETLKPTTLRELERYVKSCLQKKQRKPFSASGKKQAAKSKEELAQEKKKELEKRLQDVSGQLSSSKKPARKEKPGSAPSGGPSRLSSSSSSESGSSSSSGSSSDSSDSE
Sequence of E3 ubiquitin-protein ligase TRIM33 (Q9UPN9 whole entry, the tested form may be a part): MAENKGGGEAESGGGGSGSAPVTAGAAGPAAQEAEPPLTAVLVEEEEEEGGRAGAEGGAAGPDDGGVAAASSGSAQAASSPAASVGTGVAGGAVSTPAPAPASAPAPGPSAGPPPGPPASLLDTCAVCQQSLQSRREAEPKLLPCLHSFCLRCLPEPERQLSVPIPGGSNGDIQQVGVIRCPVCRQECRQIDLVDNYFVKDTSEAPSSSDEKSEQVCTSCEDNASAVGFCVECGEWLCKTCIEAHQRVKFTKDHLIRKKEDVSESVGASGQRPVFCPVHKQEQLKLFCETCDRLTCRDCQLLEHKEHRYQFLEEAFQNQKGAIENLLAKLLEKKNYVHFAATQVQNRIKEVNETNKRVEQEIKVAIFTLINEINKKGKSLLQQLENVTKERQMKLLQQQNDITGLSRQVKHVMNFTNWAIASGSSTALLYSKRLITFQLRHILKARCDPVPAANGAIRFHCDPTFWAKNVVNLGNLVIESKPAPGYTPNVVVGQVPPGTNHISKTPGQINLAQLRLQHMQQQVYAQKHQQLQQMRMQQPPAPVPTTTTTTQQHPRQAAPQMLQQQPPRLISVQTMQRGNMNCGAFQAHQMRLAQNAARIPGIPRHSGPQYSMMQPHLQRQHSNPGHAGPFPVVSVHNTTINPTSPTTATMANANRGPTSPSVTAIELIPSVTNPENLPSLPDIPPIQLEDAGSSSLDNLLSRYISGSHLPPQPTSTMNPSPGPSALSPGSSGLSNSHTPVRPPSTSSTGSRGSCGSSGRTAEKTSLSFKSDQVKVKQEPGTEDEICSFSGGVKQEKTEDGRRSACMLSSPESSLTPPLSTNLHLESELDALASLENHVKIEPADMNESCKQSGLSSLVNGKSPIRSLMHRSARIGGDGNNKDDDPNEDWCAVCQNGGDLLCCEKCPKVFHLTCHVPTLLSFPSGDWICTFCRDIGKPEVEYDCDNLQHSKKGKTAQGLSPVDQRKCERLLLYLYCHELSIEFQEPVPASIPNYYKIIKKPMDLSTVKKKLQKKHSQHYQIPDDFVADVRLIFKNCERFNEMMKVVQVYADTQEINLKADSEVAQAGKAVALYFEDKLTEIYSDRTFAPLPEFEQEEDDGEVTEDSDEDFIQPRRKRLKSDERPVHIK
Sequence of ATPase family AAA domain-containing protein 2 (Q6PL18 whole entry, the tested form may be a part): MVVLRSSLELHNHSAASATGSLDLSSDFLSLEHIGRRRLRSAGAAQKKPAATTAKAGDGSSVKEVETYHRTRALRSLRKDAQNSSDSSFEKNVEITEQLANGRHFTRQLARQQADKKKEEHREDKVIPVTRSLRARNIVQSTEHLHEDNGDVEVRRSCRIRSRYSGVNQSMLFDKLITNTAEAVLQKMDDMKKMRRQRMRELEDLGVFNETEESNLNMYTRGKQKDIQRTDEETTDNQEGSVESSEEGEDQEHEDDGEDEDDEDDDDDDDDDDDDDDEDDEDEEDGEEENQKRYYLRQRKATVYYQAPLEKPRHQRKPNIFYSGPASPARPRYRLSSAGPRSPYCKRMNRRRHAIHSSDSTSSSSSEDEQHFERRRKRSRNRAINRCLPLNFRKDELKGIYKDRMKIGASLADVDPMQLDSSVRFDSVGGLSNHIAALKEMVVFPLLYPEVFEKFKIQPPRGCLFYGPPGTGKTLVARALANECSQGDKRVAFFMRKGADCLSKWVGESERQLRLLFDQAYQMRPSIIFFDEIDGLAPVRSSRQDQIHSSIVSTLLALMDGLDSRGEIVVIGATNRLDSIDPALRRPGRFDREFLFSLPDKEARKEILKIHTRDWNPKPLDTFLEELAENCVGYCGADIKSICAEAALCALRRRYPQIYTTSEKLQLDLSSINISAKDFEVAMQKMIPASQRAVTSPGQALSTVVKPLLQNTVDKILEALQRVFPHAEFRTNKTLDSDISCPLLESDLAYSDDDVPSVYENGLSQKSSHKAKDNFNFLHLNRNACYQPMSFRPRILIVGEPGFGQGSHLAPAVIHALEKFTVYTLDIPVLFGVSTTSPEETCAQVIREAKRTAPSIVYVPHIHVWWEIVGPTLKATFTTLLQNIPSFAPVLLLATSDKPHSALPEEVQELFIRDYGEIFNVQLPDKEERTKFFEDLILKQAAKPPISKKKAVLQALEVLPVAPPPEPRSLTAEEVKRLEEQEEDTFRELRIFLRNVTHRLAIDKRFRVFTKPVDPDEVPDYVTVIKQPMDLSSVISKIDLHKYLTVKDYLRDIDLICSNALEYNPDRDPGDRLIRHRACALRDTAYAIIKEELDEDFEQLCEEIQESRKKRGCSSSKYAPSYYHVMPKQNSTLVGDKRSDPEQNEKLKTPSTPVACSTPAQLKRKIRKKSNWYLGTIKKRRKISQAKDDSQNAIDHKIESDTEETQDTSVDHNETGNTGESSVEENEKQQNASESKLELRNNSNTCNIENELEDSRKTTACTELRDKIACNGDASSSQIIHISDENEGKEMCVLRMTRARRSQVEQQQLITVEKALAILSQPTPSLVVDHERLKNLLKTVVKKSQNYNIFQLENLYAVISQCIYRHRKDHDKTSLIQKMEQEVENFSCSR
Sequence of Bromodomain-containing protein 8 (Q9H0E9 whole entry, the tested form may be a part): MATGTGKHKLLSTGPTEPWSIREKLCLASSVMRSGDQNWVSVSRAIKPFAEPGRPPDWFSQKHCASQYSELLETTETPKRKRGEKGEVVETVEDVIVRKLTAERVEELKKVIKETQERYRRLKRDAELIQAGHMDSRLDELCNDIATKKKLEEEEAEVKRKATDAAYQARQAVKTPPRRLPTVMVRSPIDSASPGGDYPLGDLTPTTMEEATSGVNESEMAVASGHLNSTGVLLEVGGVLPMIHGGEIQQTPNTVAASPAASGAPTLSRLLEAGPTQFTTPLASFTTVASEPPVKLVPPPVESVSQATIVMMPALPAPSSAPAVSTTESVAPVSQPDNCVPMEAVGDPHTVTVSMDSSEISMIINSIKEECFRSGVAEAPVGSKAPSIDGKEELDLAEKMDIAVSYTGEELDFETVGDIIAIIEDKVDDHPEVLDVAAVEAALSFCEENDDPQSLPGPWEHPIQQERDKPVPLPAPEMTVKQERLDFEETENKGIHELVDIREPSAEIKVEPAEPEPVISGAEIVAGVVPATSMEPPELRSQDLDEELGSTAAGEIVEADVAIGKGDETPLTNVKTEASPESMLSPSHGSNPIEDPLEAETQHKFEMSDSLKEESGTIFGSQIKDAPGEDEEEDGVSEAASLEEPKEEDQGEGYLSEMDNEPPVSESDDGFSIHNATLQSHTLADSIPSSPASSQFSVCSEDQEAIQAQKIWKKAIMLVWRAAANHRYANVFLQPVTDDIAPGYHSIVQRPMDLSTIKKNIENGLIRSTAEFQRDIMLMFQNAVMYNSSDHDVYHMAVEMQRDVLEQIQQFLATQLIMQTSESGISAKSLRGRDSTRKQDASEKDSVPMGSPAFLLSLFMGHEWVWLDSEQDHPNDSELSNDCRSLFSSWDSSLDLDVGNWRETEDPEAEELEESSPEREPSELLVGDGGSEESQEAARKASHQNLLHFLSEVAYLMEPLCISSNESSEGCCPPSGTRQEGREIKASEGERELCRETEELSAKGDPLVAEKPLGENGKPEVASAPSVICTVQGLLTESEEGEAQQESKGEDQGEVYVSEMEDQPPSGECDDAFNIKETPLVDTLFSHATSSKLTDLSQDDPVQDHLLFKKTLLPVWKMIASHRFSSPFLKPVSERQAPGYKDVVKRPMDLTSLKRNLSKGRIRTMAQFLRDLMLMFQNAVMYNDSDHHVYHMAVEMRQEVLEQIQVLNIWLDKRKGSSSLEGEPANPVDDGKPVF
Sequence of Bromodomain-containing protein 9 (Q9H8M2 whole entry, the tested form may be a part): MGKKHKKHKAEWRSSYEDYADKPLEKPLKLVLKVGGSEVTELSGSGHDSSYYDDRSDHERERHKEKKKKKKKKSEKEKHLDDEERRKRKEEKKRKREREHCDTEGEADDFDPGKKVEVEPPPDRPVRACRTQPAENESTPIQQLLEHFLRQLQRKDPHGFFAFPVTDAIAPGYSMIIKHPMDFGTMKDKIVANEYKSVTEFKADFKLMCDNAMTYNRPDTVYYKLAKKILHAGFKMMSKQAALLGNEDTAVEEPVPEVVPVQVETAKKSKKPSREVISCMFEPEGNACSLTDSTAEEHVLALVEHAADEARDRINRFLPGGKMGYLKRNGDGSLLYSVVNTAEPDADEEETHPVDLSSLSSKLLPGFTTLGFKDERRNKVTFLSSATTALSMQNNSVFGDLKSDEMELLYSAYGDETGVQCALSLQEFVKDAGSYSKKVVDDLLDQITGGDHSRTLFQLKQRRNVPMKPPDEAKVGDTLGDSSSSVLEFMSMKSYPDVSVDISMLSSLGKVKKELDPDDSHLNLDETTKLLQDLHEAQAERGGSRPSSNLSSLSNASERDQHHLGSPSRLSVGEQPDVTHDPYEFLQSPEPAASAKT

Kd [1]: > 5000 nM
Selectivity Index (Homo sapiens [2]): > 50
Kd [3]: 0.49 nM
Selectivity Index (Homo sapiens [4]): > 20
Selectivity Index (Homo sapiens [5]): > 20
Kd [6]: 2.2 nM
Vd [7]: 0.83 L/kg
Kd (Protein polybromo-1): > 3000 nM
Kd [8]: > 5000 nM
half-life [9]: 1 h
IC50 [10]: 2 nM
Ki [10]: < 1 nM
Kd [11]: > 5000 nM
Kd [12]: > 5000 nM
AUC [13]: 32.2 µM·h
Kd [14]: > 5000 nM
Kd [15]: > 5000 nM
Kd [16]: > 5000 nM
Kd (Peregrin): > 4000 nM
Selectivity Index (Homo sapiens [17]): > 50
bioavailability [18]: 71.3%
concentration at 1 h [19]: 7380 ng/g
concentration at 6 h [20]: 3670 ng/g
Kd [21]: 110 nM
Kd [22]: 0.52 nM
Compound: COc1cc2c(cc1-c1c(C)noc1C)[nH]c1nc(C)nc(Nc3cc(C4CC4)nn3C)c12
Activity (Mus musculus): Non-Toxic

From ChEMBL document CHEMBL4145654, “Structure-Based Discovery of CF53 as a Potent and Orally Bioavailable Bromodomain and Extra-Terminal (BET) Bromodomain Inhibitor” (J Med Chem, 2018)
